ChEMBL document CHEMBL1142067, “Antiparasitic drug nitazoxanide inhibits the pyruvate oxidoreductases of Helicobacter pylori, selected anaerobic bacteria and parasites, and Campylobacter jejuni” (Antimicrob Agents Chemother, 2007)
The source made the active and inactive calls. The calls are words filed in the database; no cut-off is given here.

Tests used:
[1] = Inhibition of PFOR Helicobacter pylori
Outline: (§1)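 PFOR in extracts or partly purified enzyme, standard anaerobic assay at 25°C with excess benzyl viologen (5 mM). Initial velocities of BV reduction at 546 nm measured at each NTZ level (0 to 264 µM). Plotted as 1/V against inhibitor concentration to derive Ki. Triplicate.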

[2] = biological target: T1, Pyruvate-flavodoxin oxidoreductase (Campylobacter jejuni subsp. jejuni) (UniProt Q0P8E1); assay: Activity of PFOR in Campylobacter jejuni at anaerobic condition
T1 sequence (whole entry): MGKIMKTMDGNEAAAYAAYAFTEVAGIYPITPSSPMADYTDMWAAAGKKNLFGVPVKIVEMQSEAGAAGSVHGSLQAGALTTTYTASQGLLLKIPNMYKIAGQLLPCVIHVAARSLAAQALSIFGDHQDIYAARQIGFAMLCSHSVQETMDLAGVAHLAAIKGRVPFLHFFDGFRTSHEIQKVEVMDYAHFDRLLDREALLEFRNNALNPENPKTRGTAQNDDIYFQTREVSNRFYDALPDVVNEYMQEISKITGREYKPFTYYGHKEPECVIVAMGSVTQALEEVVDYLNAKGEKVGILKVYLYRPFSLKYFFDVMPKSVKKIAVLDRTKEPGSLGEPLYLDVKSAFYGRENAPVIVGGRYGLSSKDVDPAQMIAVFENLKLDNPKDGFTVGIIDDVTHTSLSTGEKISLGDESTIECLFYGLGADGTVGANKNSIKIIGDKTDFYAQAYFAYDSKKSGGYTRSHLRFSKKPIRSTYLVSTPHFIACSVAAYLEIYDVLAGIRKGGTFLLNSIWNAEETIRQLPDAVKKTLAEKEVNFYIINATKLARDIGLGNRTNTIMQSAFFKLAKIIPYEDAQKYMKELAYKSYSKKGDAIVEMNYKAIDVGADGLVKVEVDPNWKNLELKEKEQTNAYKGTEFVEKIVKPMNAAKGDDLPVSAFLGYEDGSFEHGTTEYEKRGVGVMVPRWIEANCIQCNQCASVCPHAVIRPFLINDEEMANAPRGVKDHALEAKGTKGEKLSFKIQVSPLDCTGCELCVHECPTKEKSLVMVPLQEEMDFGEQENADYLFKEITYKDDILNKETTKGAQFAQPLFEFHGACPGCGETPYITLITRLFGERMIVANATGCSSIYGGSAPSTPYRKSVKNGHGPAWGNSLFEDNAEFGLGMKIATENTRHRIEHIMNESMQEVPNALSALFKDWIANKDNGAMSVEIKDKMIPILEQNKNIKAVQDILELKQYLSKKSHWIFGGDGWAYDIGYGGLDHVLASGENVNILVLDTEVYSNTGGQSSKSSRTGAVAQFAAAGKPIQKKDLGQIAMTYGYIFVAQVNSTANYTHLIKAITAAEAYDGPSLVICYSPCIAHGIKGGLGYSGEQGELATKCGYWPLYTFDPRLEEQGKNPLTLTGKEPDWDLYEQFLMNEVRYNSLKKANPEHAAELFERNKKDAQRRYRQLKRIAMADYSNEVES
Outline: (§2)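 Cell-free extracts, high-speed supernatant after sonication (parasites: sonication or glass homogenizer). PFOR assayed anaerobically at 25°C in 100 mM potassium phosphate pH 7.4 with 10 mM pyruvate, 0.18 mM CoA, 1 mM MgCl2 and 5 µM TPP. Acceptor was 5 mM benzyl viologen (546 nm) or NTZ (decrease at 418 nm). Enzyme added last. Triplicate means, per mg Bradford protein.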

Helicobacter pylori = assay: Activity of PFOR in Helicobacter pylori at anaerobic condition; outline: as §2
[3] = Inhibition of PFOR Trichomonas vaginalis; outline: as §1
Entamoeba histolytica [4] = assay: Activity of PFOR in Entamoeba histolytica at anaerobic condition; outline: as §2
Escherichia coli [5] = assay: Inhibition of Escherichia coli JVQ2 PDH at 20 uM
Entamoeba histolytica [6] = assay: Inhibition of Entamoeba histolytica PFOR cloned in Escherichia coli assessed as [14C]pyruvate decarboxylation by BV assay
[7] = Inhibition of PFOR Entamoeba histolytica; outline: as §1
Clostridioides difficile = assay: Activity of PFOR in Clostridium difficile at anaerobic condition; outline: as §2
Escherichia coli [8] = assay: Growth inhibition of Escherichia coli; type: functional
[9] = biological target: T2, Pyruvate-flavodoxin oxidoreductase (Clostridium perfringens (strain SM101 / Type A)) (UniProt Q0SRB6); assay: Activity of PFOR in Clostridium perfringens at anaerobic condition; outline: as §2
T2 sequence (whole entry): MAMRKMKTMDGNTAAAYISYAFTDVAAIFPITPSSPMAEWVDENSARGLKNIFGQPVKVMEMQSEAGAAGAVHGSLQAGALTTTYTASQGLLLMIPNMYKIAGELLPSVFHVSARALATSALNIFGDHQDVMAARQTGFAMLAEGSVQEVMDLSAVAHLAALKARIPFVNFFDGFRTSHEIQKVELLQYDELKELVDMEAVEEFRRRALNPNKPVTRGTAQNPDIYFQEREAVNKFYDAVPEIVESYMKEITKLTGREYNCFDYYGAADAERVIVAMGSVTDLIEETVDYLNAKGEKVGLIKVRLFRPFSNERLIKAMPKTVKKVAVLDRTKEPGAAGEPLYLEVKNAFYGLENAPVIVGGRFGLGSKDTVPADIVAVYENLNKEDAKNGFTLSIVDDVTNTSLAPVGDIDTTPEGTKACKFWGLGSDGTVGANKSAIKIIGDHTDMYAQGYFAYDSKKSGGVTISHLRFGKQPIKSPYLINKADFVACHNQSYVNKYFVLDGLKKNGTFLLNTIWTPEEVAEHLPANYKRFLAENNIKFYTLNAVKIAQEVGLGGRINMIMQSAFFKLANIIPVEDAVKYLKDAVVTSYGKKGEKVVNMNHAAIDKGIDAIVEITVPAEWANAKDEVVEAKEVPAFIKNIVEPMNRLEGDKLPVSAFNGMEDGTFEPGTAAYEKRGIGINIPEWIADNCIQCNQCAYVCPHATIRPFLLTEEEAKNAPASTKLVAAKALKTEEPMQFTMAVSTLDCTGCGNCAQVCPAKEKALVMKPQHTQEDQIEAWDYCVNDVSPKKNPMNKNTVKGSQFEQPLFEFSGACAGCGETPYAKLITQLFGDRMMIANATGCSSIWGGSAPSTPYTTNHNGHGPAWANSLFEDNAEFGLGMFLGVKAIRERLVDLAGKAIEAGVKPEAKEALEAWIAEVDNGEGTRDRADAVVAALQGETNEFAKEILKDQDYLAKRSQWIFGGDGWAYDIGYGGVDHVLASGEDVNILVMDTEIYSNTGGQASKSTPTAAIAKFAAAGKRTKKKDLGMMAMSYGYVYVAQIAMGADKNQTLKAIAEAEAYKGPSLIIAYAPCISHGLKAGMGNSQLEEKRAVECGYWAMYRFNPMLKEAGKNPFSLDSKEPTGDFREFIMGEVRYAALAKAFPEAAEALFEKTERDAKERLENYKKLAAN

[10] = biological target: T3, Pyruvate-flavodoxin oxidoreductase (Campylobacter jejuni subsp. jejuni, UniProt Q0P8E1); assay: Inhibition of PFOR Campylobacter jejuni; outline: as §1
T3 sequence (Q0P8E1 whole entry): T1 sequence (whole entry)

Giardia duodenalis = assay: Activity of PFOR in Giardia intestinalis at anaerobic condition; outline: as §2
Escherichia coli [11] = assay: Growth inhibition of Escherichia coli CC104 expressing rdxA gene after 16 hrs; type: functional
Outline: (§3)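 E. coli CC104 carrying pGS950 (H. pylori rdxA) or empty pBSK, grown in 2% glucose MinA liquid medium with drug at 0, 5, 10 or 15 µg/ml. Turbidity at 660 nm read at 16 h in triplicate and expressed as a percentage of the no-drug control.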

Escherichia coli [12] = assay: Growth inhibition of Escherichia coli pBSK after 16 hrs; type: functional; outline: as §3
Escherichia coli [13] = assay: Growth inhibition of Escherichia coli CC104 expressing rdxA after 16 hrs relative to Escherichia coli with pBSK; type: functional, organism-based
Outline: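 E. coli CC104 carrying pGS950 (expresses H. pylori rdxA) or empty pBSK was grown in 2% glucose minimal (MinA) liquid medium with drug at 0, 5, 10 or 15 µg/ml. Turbidity at 660 nm was read at 16 h in triplicate cultures, normalized to the no-drug control, and expressed as percent growth inhibition (mean and standard deviation).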

Trichomonas vaginalis = assay: Activity of PFOR in Trichomonas vaginalis at anaerobic condition; outline: as §2

Row | SMILES | Ki [1] | Activity [2] | Activity (Helicobacter pylori) | Ki [3] | Activity (Entamoeba histolytica [4]) | inhibition (Escherichia coli [5]) | Activity (Entamoeba histolytica [6]) | Ki [7] | Activity (Clostridioides difficile) | MIC (Escherichia coli [8]) | Activity [9] | Ki [10] | Activity (Giardia duodenalis) | Km (Giardia duodenalis) | Inhibition (Escherichia coli [11]) | Inhibition (Escherichia coli [12]) | Activity (Escherichia coli [13]) | Activity (Trichomonas vaginalis)
1 | CC(=O)Oc1ccccc1C(=O)Nc1ncc([N+](=O)[O-])s1 [NITAZOXANIDE] | 4.5 µM | 20 nmol/mg/min | 8.5 nmol/mg/min | 2.2 µM | 19 nmol/mg/min | 22% | Active | 10 µM | 18.8 nmol/mg/min | > 32 mg/L | 56.5 nmol/mg/min | 10.5 µM | 41.5 nmol/mg/min | 44 µM | 35% | 35% |  | 
2 | Cc1ncc([N+](=O)[O-])n1CCO |  |  |  |  |  |  |  |  |  |  |  |  |  |  |  |  | Active | 
3 | c1ccc(C[n+]2ccc(-c3cc[n+](Cc4ccccc4)cc3)cc2)cc1 |  | 115 nmol/mg/min | 127 nmol/mg/min |  | 742 nmol/mg/min |  |  |  | 106 nmol/mg/min |  | 225 nmol/mg/min |  | 62.5 nmol/mg/min |  |  |  |  | 52.5 nmol/mg/min
